Assay results: ChEMBL document CHEMBL1122328, “Hypolipidemic activity of phthalimide derivatives. 2. N-phenylphthalimide and derivatives” (1983)

Assays:
[1] = tested on: Mus musculus; experiment: Effect on neutral lipids from CF1 male mice after 16 days at a dose of 40 (mg/kg/day); format: functional
How it was run: (§1)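 Dosing was ip in CF₁ male mice (~25 g) for 16 days, with compound suspended in 1% carboxymethylcellulose. Liver was then taken and homogenised to 10% in 0.25 M sucrose with 0.001 M EDTA. Lipid was extracted from a 2 mL aliquot by the Folch and Bligh–Dyer methods and total mg of lipid was weighed. Cholesterol (Liebermann–Burchard), triglycerides (kit), neutral lipids and phospholipids were then measured; N = 6; reported as % of vehicle control.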

[2] = tested on: Rattus norvegicus; experiment: Effect on Serum triglceride levels on Holtzman rats at a dose of 20 (mg/kg)/day after 14 days; format: functional
How it was run: (§2)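 Holtzman male rats (~200 g) dosed orally by intubation needle daily for 16 days, drug suspended in 1% carboxymethylcellulose; n = 6; vehicle control. Tail-vein serum cholesterol on days 9 and 16 by modified Liebermann–Burchard reaction; day-14 serum triglyceride by commercial kit; % control.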

[3] = tested on: Mus musculus; experiment: In vitro effect on CF1 male mouse onAc-CoA carboxylase after 16 days at a dose of 10 (mg/kg)/day; format: functional; details: in the assay text read “In vivo” for “In vitro”
How it was run: (§3)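 Mice (CF1 males) given agent ip daily for 16 days in 1% carboxymethylcellulose; liver 10% homogenate in 0.25 M sucrose + 0.001 M EDTA. Acetyl-CoA carboxylase first polymerized 30 min at 37 °C, then incubated 30 min at 37 °C with sodium [14C]bicarbonate (41.0 mCi/mmol); incorporated label counted. Activity as % of vehicle control; N = 6.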

[4] = tested on: Mus musculus; experiment: In vitro effect on CF1 male mouse on acyltransferase after 16 days at a dose of 60 (mg/kg)/day; format: functional
How it was run: (§4)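 In vivo enzyme study. CF₁ male mice were dosed ip for 16 days in 1% CMC, and liver was homogenised to 10% in 0.25 M sucrose with 0.001 M EDTA. Enzymes assayed: acetyl-CoA synthetase as hydroxamate at 540 nm after 30 min at 37 °C; HMG CoA reductase with [1-¹⁴C]acetate in 9000g supernatant for 60 min at 37 °C; fatty acid synthetase with [2-¹⁴C]malonyl-CoA; acyltransferase with [³H]glycerol 3-phosphate and microsomes for 10 min; phosphatidate phosphohydrolase as released phosphate at 820 nm after 30 min. N = 6; reported as % control.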

[5] = tested on: Mus musculus; experiment: In vivo effect on CF1 male mouse on Lipid content after 16 days at a dose of 20 (mg/kg)/day
[6] = organism: Mus musculus; experiment: In vitro effect on CF1 male mouse on Fatty acid synthetase; format: functional
[7] = tested on: Mus musculus; experiment: Effect on Serum cholesterol levels on Hyperlipidemic induced mice After 14 days dosing.; format: functional
How it was run: (§5)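 Mice fed atherogenic diet for 2 weeks to raise serum lipids, then given drug at 20 (mg/kg)/day ip for a further 2 weeks; serum cholesterol and triglyceride measured after the diet and after 14 days dosing; n = 6; compared with 1% CMC and diet-only controls; % control.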

[8] = tested on: Mus musculus; experiment: Effect on neutral lipids from CF1 male mice after 16 days at a dose of 60 (mg/kg/day); format: functional; how it was run: as §1
[9] = organism: Mus musculus; experiment: In vitro effect on CF1 male mouse on Ac-CoA synthetase; format: functional
How it was run: (§6)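 In vitro test on 10% CF₁ male mouse liver homogenate (0.25 M sucrose, 0.001 M EDTA) with 2.5 μmol test drug. Assays: acetyl-CoA synthetase and citrate lyase as hydroxamate at 540 nm, 30 min, 37 °C; citrate exchange from [¹⁴C]citrate-loaded mitochondria after 10 min with drug; side-chain oxidation by ¹⁴CO₂ from [26-¹⁴C]cholesterol, 18 h, 37 °C; acetyl-CoA carboxylase by [¹⁴C]bicarbonate fixation after 30 min polymerization then 30 min at 37 °C.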

[10] = tested on: Mus musculus; experiment: Effect on Serum cholesterol levels on CF1 male mice at a dose of 50 (mg/kg)/day after 9 days; format: functional
How it was run: (§7)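 CF1 male mice (~25 g), drug suspended in 1% carboxymethylcellulose in water, given ip daily for 16 days; n = 6; vehicle control. Tail-vein blood on days 9 and 16, serum cholesterol by modified Liebermann–Burchard reaction; day-14 serum triglyceride by commercial kit; expressed as % control.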

[11] = tested on: Mus musculus; experiment: Effect on Serum cholesterol levels on CF1 male mice at a dose of 25 (mg/kg)/day after 9 days; format: functional; how it was run: as §7
[12] = tested on: Mus musculus; experiment: Effect on Serum triglceride levels on CF1 male mice at a dose of 25 (mg/kg)/day after 14 days; format: functional; how it was run: as §7
[13] = tested on: Rattus norvegicus; experiment: Effect on Serum cholesterol levels on Holtzman rats at a dose of 20 (mg/kg)/day after 16 days; format: functional; how it was run: as §2
[14] = tested on: Mus musculus; experiment: In vitro effect on CF1 male mouse on Ac-CoA synthetase after 16 days at a dose of 60 (mg/kg)/day; format: functional; how it was run: as §4
[15] = organism: Mus musculus; experiment: In vitro effect on CF1 male mouse on Cholesterol side- chain oxidation; format: functional; how it was run: as §6
[16] = tested on: Rattus norvegicus; experiment: Effect on Serum cholesterol levels on Holtzman rats at a dose of 30 (mg/kg)/day after 16 days; format: functional; how it was run: as §2
[17] = tested on: Mus musculus; experiment: Effect on phospholipids from CF1 male mice after 16 days at a dose of 20 (mg/kg/day); format: functional; how it was run: as §1
[18] = tested on: Mus musculus; experiment: Effect on Serum triglceride levels on CF1 male mice at a dose of 20 (mg/kg)/day after 14 days; format: functional; how it was run: as §7
[19] = tested on: Rattus norvegicus; experiment: Effect on high density Protein Holtzman rats after 14 days administration; format: functional
How it was run: (§8)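 Holtzman male rats (~400 g) given drug at 20 (mg/kg)/day for 14 days; on day 14 blood taken from the abdominal aorta and serum separated by centrifugation at 3500 rpm; lipid and protein content of the lipoprotein fractions measured.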

[20] = tested on: Mus musculus; experiment: In vitro effect on CF1 male mouse on acyltransferase after 16 days at a dose of 20 (mg/kg)/day; format: functional; how it was run: as §4
[21] = tested on: Mus musculus; experiment: In vitro effect on CF1 male mouse onAc-CoA carboxylase after 16 days at a dose of 60 (mg/kg)/day; format: functional; how it was run: as §3
[22] = tested on: Mus musculus; experiment: Effect on phospholipids from CF1 male mice after 16 days at a dose of 60 (mg/kg/day); format: functional; how it was run: as §1
[23] = tested on: Mus musculus; experiment: Effect on triglycerides from CF1 male mice after 16 days at a dose of 10 (mg/kg/day); format: functional; how it was run: as §1
[24] = tested on: Mus musculus; experiment: In vitro effect on CF1 male mouse on HMGCoA reductase after 16 days at a dose of 60 (mg/kg)/day; format: functional; how it was run: as §4
[25] = tested on: Mus musculus; experiment: Effect on mg of lipid from CF1 male mice after 16 days at a dose of 60 (mg/kg/day); format: functional; how it was run: as §1
[26] = organism: Mus musculus; experiment: Effect on Serum cholesterol levels on Hyperlipidemic induced mice After 2-week diet; format: functional; how it was run: as §5
[27] = organism: Mus musculus; experiment: In vitro effect on CF1 male mouse on Mitochondrial citrate exchange; format: functional; how it was run: as §6
[28] = tested on: Mus musculus; experiment: In vitro effect on CF1 male mouse on acyltransferase after 16 days at a dose of 40 (mg/kg)/day; format: functional; how it was run: as §4
[29] = tested on: Rattus norvegicus; experiment: Effect on high density cholesterol Holtzman rats after 14 days administration; format: functional; how it was run: as §8
[30] = tested on: Mus musculus; experiment: In vitro effect on CF1 male mouse on Fatty acid synthetase after 16 days at a dose of 20 (mg/kg)/day; format: functional; how it was run: as §4
[31] = tested on: Rattus norvegicus; experiment: Effect on very low density cholesterol Holtzman rats after 14 days administration; format: functional
How it was run: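 Holtzman male rats (~400 g) received drug at 20 (mg/kg)/day for 14 days. On day 14, blood was collected from the abdominal aorta and serum was separated by centrifugation at 3500 rpm. Lipid content of the lipoprotein fractions was then determined.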

[32] = tested on: Mus musculus; experiment: Effect on Serum cholesterol levels on CF1 male mice at a dose of 12.5 (mg/kg)/day after 16 days; format: functional; how it was run: as §7

## CC(=O)c1ccccc1N1C(=O)c2ccccc2C1=O
[1]
  Control: 62%
[2]
  Control: 61%
[3]
  Control: 8%
[4]
  Control: 45%
[5]
  Control: 85%
[6]
  Control: 107%
[7]
  Control: 118%
[8]
  Control: 62%
[9]
  Control: 63%
[10]
  Control: 68%
[11]
  Control: 74%
[12]
  Control: 61%
[13]
  Control: 56%
[14]
  Control: 86%
[15]
  Control: 27%
[16]
  Control: 64%
[17]
  Control: 163%
[18]
  Control: 56%
[19]
  Control: 80%
[20]
  Control: 41%
[21]
  Control: 57%
[22]
  Control: 86%
[23]
  Control: 46%
[24]
  Control: 94%
[25]
  Control: 80%
[26]
  Control: 289%
[27]
  Control: 76%
[28]
  Control: 43%
[29]
  Control: 52%
[30]
  Control: 97%
[31]
  Control: 85%
[32]
  Control: 43%
